Test results reported in ChEMBL document CHEMBL1759862, “Tricyclic compounds containing nonenolizable cyano enones. A novel class of highly potent anti-inflammatory and cytoprotective agents” (J Med Chem, 2011).
“And” between values parts separate entries of the source, which are not always exact repeats. Equal entries are not always repeated. The source made the active and inactive calls. The calls are words filed in the database; no cut-off is given here.

How the values were obtained:
RAW264.7 [1] = assay: Antiinflammatory activity in mouse RAW264.7 cells assessed as inhibition of IFN-gamma induced NO production after 24 hrs by Griess reaction; assay type: functional, cell-based
Summary of the method: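 RAW 264.7 cells exposed to serial concentrations of compound together with IFN-γ (10 ng/mL) for 24 h; NO in supernatants quantified by Griess reaction. IC50 tested over 0.1 pM to 10 μM in 10-fold steps; values averaged from two separate experiments.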

[2] = target: NAD(P)H dehydrogenase [quinone] 1 (Mus musculus) (UniProt Q64669); assay: Induction of NQO1 activity in mouse Hepa-1c1c7 cells after 48 hrs; assay type: cell-based
Liver [3] = assay: Induction of HO-1 expression in CD-1 mouse liver at 1 umol administered via gavage measured after 6 hrs by Western blotting; assay type: functional, tissue-based
Stomach = assay: Induction of HO-1 expression in CD-1 mouse stomach at 1 umol administered via gavage measured after 6 hrs by Western blotting; assay type: functional, tissue-based
Summary of the method: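 Male CD-1 mice, three per group, received 1 μmol of compound in DMSO by gavage. Stomachs were harvested 6 h later, and HO-1 was detected by Western blot of tissue.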

Liver [4] = assay: Antitumor activity against aflatoxin B1-induced tumorigenesis in F344 rat liver assessed as reduction in tumor burden at 10 umol/kg administered via gavage relative to control; assay type: functional; set-up: scale not given: the % may be the effect or the level left
Summary of the method: (§1)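 Short-term rat model of liver tumorigenesis induced with aflatoxin B1. Test agent was given at 0.3 to 60 μmol/kg. Preneoplastic foci were scored in liver, and tumor burden was expressed against the AFB1-treated positive control group.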

Rattus norvegicus [5] = assay: Toxicity in F344 rat assessed as growth rate at 0.3 to 60 umol administered via gavage; assay type: organism-based; details: in vivo, po
Summary of the method: (§2)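 Tolerability was checked in rats in the aflatoxin B1 short-term hepatic tumorigenesis study, dosed at 0.3 to 60 μmol/kg. Growth rate and final body weight were compared with controls not given AFB1.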

Rattus norvegicus [6] = assay: Toxicity in F344 rat assessed as effect on body weight at 0.3 to 60 umol administered via gavage; assay type: organism-based; details: in vivo, po; summary of the method: as §2
RAW264.7 [7] = assay: Induction of HO-1 expression in mouse RAW264.7 cells at 10 nM after 6 hrs by Western blotting; assay type: functional, cell-based
Summary of the method: (§3)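 RAW 264.7 macrophages were exposed to compound at 10–100 nM for 6 h. HO-1 protein was detected by Western blot of total cell lysates.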

RAW264.7 [8] = assay: Induction of HO-1 expression in mouse RAW264.7 cells at 100 nM after 6 hrs by Western blotting; assay type: functional, cell-based; summary of the method: as §3
[9] = Antiinflammatory activity in CD-1 mouse Macrophage assessed as inhibition of IFN-gamma induced NO production after 48 hrs by Griess reaction; assay type: functional, cell-based
Liver [10] = assay: Antitumor activity against aflatoxin B1-induced tumorigenesis in F344 rat liver assessed as reduction in tumor burden at 0.3 umol/kg administered via gavage relative to control; assay type: functional; set-up: scale not given: the % may be the effect or the level left; summary of the method: as §1
Macrophage [11] = assay: Ratio of CDDO IC50 to compound IC50 for inhibition of IFN-gamma induced NO production in mouse macrophages; assay type: functional
RAW264.7 [12] = assay: Ratio of CDDO IC50 to compound IC50 for inhibition of IFN-gamma induced NO production in mouse RAW264.7 cells; assay type: functional
Summary of the method: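 RAW 264.7 cells were co-treated with compound (0.1 pM to 10 μM, 10-fold dilutions) and IFN-γ 10 ng/mL for 24 h. Nitric oxide in supernatants was measured by the Griess reaction. IC50 is the mean of two separate experiments, and the ratio is taken against CDDO's IC50.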

RAW264.7 [13] = assay: Inhibition of IFN-gamma induced iNOS expression in mouse RAW264.7 cells at 30 nM after 24 hrs by Western blotting; assay type: functional, cell-based
RAW264.7 [14] = assay: Induction of HO-1 expression in mouse RAW264.7 cells at 30 nM after 6 hrs by Western blotting; assay type: functional, cell-based
Summary of the method: (§4)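 RAW cells treated with compound for 6 h (30–300 nM range); HO-1 detected in total cell lysates by Western blot.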

RAW264.7 [15] = assay: Induction of HO-1 expression in mouse RAW264.7 cells at 300 nM after 6 hrs by Western blotting; assay type: functional, cell-based; summary of the method: as §4
Liver [16] = assay: Antitumor activity against aflatoxin B1-induced tumorigenesis in F344 rat liver assessed as reduction in tumor burden at 30 umol/kg administered via gavage; assay type: functional, tissue-based; summary of the method: as §1
Liver [17] = assay: Antitumor activity against aflatoxin B1-induced tumorigenesis in F344 rat liver assessed as reduction in tumor burden at 60 umol/kg administered via gavage; assay type: functional, tissue-based; summary of the method: as §1
Liver [18] = assay: Antitumor activity against aflatoxin B1-induced tumorigenesis in F344 rat liver assessed as inhibition of preneoplastic foci formation administered via gavage; assay type: functional, tissue-based; summary of the method: as §1
RAW264.7 [19] = assay: Inhibition of IFN-gamma induced iNOS expression in mouse RAW264.7 cells at 300 nM after 24 hrs by Western blotting; assay type: functional, cell-based
Macrophage [20] = assay: Antiinflammatory activity in CD-1 mouse Macrophage assessed as inhibition of IFN-gamma induced NO production after 48 hrs by Griess reaction in presence of glucocorticoid antagonist mifepristone; assay type: functional, cell-based
[21] = Cytotoxicity against CD-1 mouse macrophages at 10 uM; assay type: cell-based; details: macrophage

NAD(P)H dehydrogenase [quinone] 1 (Mus musculus), sequence (Q64669 whole entry): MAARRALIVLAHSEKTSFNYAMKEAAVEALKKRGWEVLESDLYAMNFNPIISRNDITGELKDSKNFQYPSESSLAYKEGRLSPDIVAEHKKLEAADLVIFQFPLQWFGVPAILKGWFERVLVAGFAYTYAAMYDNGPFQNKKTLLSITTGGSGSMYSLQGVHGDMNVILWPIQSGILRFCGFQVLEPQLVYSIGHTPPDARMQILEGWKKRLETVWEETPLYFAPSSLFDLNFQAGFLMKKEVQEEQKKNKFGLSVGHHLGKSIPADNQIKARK

Structure (SMILES) | IC50 (RAW264.7 [1]; Mus musculus, RAW264.7, 24 h) | CD [2] | Activity (Liver [3]) | Activity (Stomach) | Activity (RAW264.7 [7]) | Activity (RAW264.7 [8]) | Activity (RAW264.7 [15]) | further results
CC1(C)CC[C@]2(C(=O)n3ccnc3)CC[C@]3(C)[C@H](C(=O)C=C4[C@@]5(C)C=C(C#N)C(=O)C(C)(C)[C@@H]5CC[C@]43C)[C@@H]2C1 | 1 nM | 3.3 nM | Active | Active |  |  |  | Activity (Liver [4]): 99%; Activity (Rattus norvegicus [5]): Non-toxic; Activity (Rattus norvegicus [6]): Non-toxic
C#C[C@@]12C=C(C#N)C(=O)C=C1[C@]1(C)C=C(C#N)C(=O)C(C)(C)[C@H]1CC2 | 1 nM | 0.9 nM |  |  | Active | Active |  | 
CC1(C)C(=O)C(C#N)=C[C@@]2(C)C3=CC(=O)C(C#N)=C[C@@]3(C#C[Si](C)(C)C)CC[C@H]12 | 2 nM | 2.3 nM |  |  | Active | Active |  | 
C#C[C@]12C=C(C#N)C(=O)C=C1[C@@]1(C)C=C(C#N)C(=O)C(C)(C)[C@@H]1CC2 (racemic) [listing 1 of 2 here] |  |  |  |  |  |  |  | IC50 ([9]; Mus musculus, CD-1, Macrophage, 48 h): 0.056 nM; IC50 (RAW264.7 [1]; raw264.7): 1 nM; Activity (Liver [10]): 90%; Activity (Liver [4]): 99%; Ratio (Macrophage [11]): 80; Ratio (RAW264.7 [12]): 20; Activity (Rattus norvegicus [5]): Non-toxic; Activity (Rattus norvegicus [6]): Non-toxic
C#C[C@]12C=C(C#N)C(=O)C=C1[C@@]1(C)C=C(C#N)C(=O)C(C)(C)[C@@H]1CC2 (racemic) [listing 2 of 2 here] |  | 0.9 nM |  | Active | Active | Active | Active | inhibition (RAW264.7 [13]): Active; Activity (RAW264.7 [14]): Active; Activity (Liver [16]): Active; Activity (Liver [17]): Active; inhibition (Liver [18]): Dose-dependent effect
CC1(C)C(=O)C(C#N)=C[C@]2(C)C3=CC(=O)C(C#N)=C[C@]3(C#C[Si](C)(C)C)CC[C@@H]12 (racemic) |  | 3.5 nM |  |  | Active | Active | Active | inhibition (RAW264.7 [13]): Active; Activity (RAW264.7 [14]): Active
CC1(C)C(=O)C(C#N)=C[C@]2(C)C3=CC(=O)C(C#N)=C[C@]3(C)CC[C@@H]12 (racemic) |  | 18 nM | Active |  |  |  | Active | inhibition (RAW264.7 [19]): Active; inhibition (Macrophage [20]): Active
CC1(C)CC[C@]2(C(=O)O)CC[C@]3(C)[C@H](C(=O)C=C4[C@@]5(C)C=C(C#N)C(=O)C(C)(C)[C@@H]5CC[C@]43C)[C@@H]2C1 [BARDOXOLONE] | 17 nM | 2.3 nM | inactive | inactive |  |  |  | IC50 ([9]; macrophage): 4.3 nM and 0.5 nM; Activity [21]: Non-toxic
